# Bioassay records deposited in PubChem by Broad Institute.
# DYRK1A inh = blocks rat Dyrk1A kinase activity; AID 504441; 0.43% of 310,000 active; ADP-Glo luminescence, NFATc1 peptide; Q63470; inhibition, % at 12.5 µM; in the data active = inhibition above about 50%
# GSK3 alpha inh = human GSK-3 alpha kinase inhibition | P49840 | ADP-Glo luminescence, 60 min | inhibition, % at 10 µM | 0.1% of 320,000 active;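 active = more than half of replicates show inhibition above 20%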;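 note: GST-tagged GSK-3 alpha with peptide substrate and 25 µM ATP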
# Target sequence (P49840 whole entry, looked up): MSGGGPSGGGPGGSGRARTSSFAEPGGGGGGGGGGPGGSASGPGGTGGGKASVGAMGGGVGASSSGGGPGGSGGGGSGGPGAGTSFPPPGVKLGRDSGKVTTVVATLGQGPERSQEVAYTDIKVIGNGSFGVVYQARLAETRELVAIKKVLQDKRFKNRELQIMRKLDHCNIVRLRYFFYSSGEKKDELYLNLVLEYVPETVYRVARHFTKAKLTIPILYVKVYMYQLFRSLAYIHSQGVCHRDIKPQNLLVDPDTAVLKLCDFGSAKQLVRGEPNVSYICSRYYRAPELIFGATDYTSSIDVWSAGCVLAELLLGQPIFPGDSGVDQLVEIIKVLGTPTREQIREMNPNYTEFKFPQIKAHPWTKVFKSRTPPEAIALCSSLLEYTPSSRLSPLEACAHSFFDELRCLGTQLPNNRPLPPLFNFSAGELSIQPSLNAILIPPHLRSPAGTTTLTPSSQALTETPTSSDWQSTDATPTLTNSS
# CDK5 p35 inh = CDK5/p35 (human) kinase inhibition; AID 488839; Q00535+Q15078; 0.01% of 330,000 active; Recombinant CDK5/p35, ADP-Glo luminescence, 60 min; inhibition, % at 10 µM;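 active = highest replicate inhibition of at least 50% and at least 75% of replicates reaching 50%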
# GSK3beta inhib = blocks human GSK3beta kinase activity. GST-GSK3beta kinase, ADP-Glo luminescence, 60 min; stronger effect = lower value. 0.038% of 300,000 active. P49841. activity score (negative = inhibition), % at 10 µM;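 active = more than half of replicate wells score below -50%, meaning over 50% inhibition versus plate controls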
#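 Test system: GST-fused GSK3beta enzyme, cell-free | Quantity: 1.6 ng GST-GSK3beta enzyme per well | Reagent: 25 µM ATP with peptide substrate | Schedule: 60 min enzyme reaction, room temperature | Signal: Luminescent ADP-Glo measurement of ADP formed | Read-out basis: Score relative to plate controls | Control set: DMSO and 20 µM GW8510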
# STK33 kinase inh = human STK33 kinase inhibition. Q9BYT3. purified STK33, MBP phosphorylation, ADP-Glo luminescence. inhibition, % at 10 µM. 0.073% of 320,000 active. AID 2661;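 active = inhibition at or above 25%, using the most active replicate where run in duplicate; inactive = inhibition below 25%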
# ADP-Glo artifact = interferes with ADP-Glo luciferase readout without Dyrk1A | ADP-Glo luciferase artifact assay, no Dyrk1A, luminescence | shares compounds with DYRK1A inh | 1,300 tested, under 10 active | AID 588348 | AC50, µM (doses to about 12 µM);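 active = fitted half-maximal dose AC50 no more than ten times the top valid tested dose, with luminescence dropping as dose rises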
# Hits are given with their value; n = inactive; x = no result shown. The full list was thinned out, with hits kept by preference.
SMILES,DYRK1A inh,GSK3 alpha inh,CDK5 p35 inh,GSK3beta inhib,STK33 kinase inh,ADP-Glo artifact
CCn1cnc2scc(-c3ccc(OC)cc3)c2c1=O,n,n,n,n,n,x
CCCc1nc2c(=O)n(C)c(=O)nc-2n(C)n1,65,x,n,x,x,n
CNC(=O)CN1C(=O)c2cccc3cccc1c23,n,x,n,n,n,x
CC(C)(NS(=O)(=O)OCC(Cl)(Cl)Cl)c1ccccc1,n,n,n,n,n,x
O=c1cc(-c2ccco2)oc2c1ccc1ccccc12,59,n,n,n,n,n
NS(=O)(=O)c1ccc(Nc2nc(-c3ccc(F)cc3)cs2)cc1,n,n,n,n,n,x
COc1ccc(CNC(=O)CN(C(=O)CCC(=O)Nc2nccs2)c2cccc(C)c2)cc1,n,n,n,n,n,x
Cc1nc([N+](=O)[O-])cn1CC(O)c1ccc(-c2ccccc2)cc1 (stereo not drawn),n,n,n,n,n,x
COc1cccc(-c2nnc3sc(C4CCCCC4)nn23)c1,53,n,n,n,n,n
CCC(=O)Nc1nc(-c2ccc3c(c2)OCCO3)cs1,51.5,n,n,n,n,n
c1ccc2c(-c3nc(C4CCCCC4)no3)cc(-c3ccncc3)nc2c1,72,n,n,n,n,n
COc1cc(/C=C2\SC(N)=NC2=O)ccc1O,90,n,n,n,26,n
O=c1c2ccccc2nnn1CSc1nnc(-c2ccc3c(c2)OCO3)o1,56,n,n,n,n,n
Cc1n[nH]c(C)c1N=Nc1ccc(Br)cc1,n,n,n,n,n,x
CC(=O)N(CN1C(=O)c2ccccc2C1=O)c1cccc(C)c1,n,n,n,n,n,x
CCOc1ccc(/C=C2\SC(=S)N(C)C2=O)cc1OC,x,n,x,n,n,x
Cc1oc(S(=O)(=O)N2CCCCC2)cc1NC(=O)Nc1ccc(Cl)cc1,n,n,n,n,n,x
Cc1ccc(S(=O)(=O)/N=C2\C=C(NS(=O)(=O)c3ccccc3)C(=O)c3ccccc32)c(C)c1,n,x,n,x,x,x
Nn1c(SCC(=O)Nc2ccccc2Oc2ccccc2)nnc1C1CC1,n,x,n,x,x,x
COc1cc(/C=C2\SC(=O)NC2=O)ccc1Oc1ccc([N+](=O)[O-])cc1[N+](=O)[O-],77.2,n,n,n,n,n
O=C(O)CCC(=O)N1N=C(c2ccccc2)CC1c1cccs1 (stereo not drawn),n,n,n,n,n,x
Nc1cccnc1Oc1ccccc1F,n,n,n,n,n,x
O=C1NC(=S)SC1=Cc1ccc2c(c1)OCO2,n,x,n,x,x,x
COc1ccc(C=C2C(=O)c3ccccc3C2=O)cc1O,84,n,n,n,n,n
O=C1N=C(N2CCOCC2)S/C1=C/c1cccs1,n,n,n,n,n,x
SMILES,DYRK1A inh,GSK3 alpha inh,CDK5 p35 inh,GSK3beta inhib,STK33 kinase inh,ADP-Glo artifact
O=c1nc2n(c3sc4c(c13)CCCC4)C(CBr)CS2 (stereo not drawn),50.7,n,n,n,n,n
NC1=NC(=O)/C(=C/c2cccs2)S1,53.0,n,n,n,n,n
COc1cc(O)c2c(=O)c3c(O)ccc(O)c3oc2c1,68,x,n,x,x,n
NC(N)=NC(=O)c1nc(Cl)c(N2CCCCCC2)nc1N,n,n,n,x,n,x
COC1=CC(=O)c2c(ccc3ncnc(N)c23)C1=O,51,x,n,x,x,n
COc1ccc(C(CNC(=O)CNC(=O)c2cccc(C)c2)N2CCCCC2)cc1 (stereo not drawn),n,x,n,x,x,x
Oc1ccc2ccc3[nH]cnc3c2c1,79.8,n,n,n,n,n
CCCOc1ccc(/C=N/NC(=O)CN2CCCCC2)cc1,71,n,n,n,n,n
OC(c1cc(C(F)(F)F)nc2c(Cl)cc(Cl)cc12)C1CCCCN1 (stereo not drawn),55,n,n,n,n,n
Oc1cncc(Cc2ccccc2)c1,x,n,n,n,n,x
CCC(=O)Nc1c(C#N)c2nc3ccccc3nc2n1-c1ccccc1C,55,n,n,n,n,n
O=C(/C=C/c1ccccc1)Nc1cccnc1Oc1ccccc1F,51,n,n,n,n,n
CCCCn1c(N)c(N(C(=O)CSc2nncn2-c2ccccc2C)C2CCCC2)c(=O)[nH]c1=O,n,x,n,x,x,x
CC(=O)Nc1ccc(/C=C/c2nc3ccccc3o2)cc1,59,n,n,n,n,n
O=C1NC(=O)/C(=C\c2ccc(O)cc2O)S1,85,n,n,n,36,n
O=C(Nc1nc(-c2cccc3ccccc23)cs1)c1cnccn1,n,n,n,n,n,x
O=[N+]([O-])c1ccc(O)c(C=NNc2ccc(S(=O)(=O)O)cc2)c1,73,x,n,x,x,n
Cc1ccc(NC(=S)Nc2ccc3cn[nH]c3c2)cc1,63,n,n,n,n,n
COc1ccc(-c2cnnc(N/N=C/c3ccc(O)c(O)c3)n2)cc1,68,n,n,n,n,n
O=C(Nc1cccc(-c2nc3ncccc3o2)c1)c1cc2ccccc2o1,56,n,n,n,n,n
COc1ccc(N=Nc2c(C)n[nH]c2C)cc1,52,n,n,n,n,n
COc1ccccc1C1CCN(C(=O)C2CCCCC2)CC1,n,n,n,n,n,x
CCCN(CC(=O)Nc1ccccc1OC)C(=O)c1nc2nc(C)ccn2n1,n,n,n,x,n,x
CC(=O)Nc1cccc(NC(=O)c2cc3ccccc3o2)c1,53,n,n,n,n,n
Cc1ccc(S(=O)(=O)/N=C2\C=C(Nc3cccc(C(=O)O)c3)C(=O)c3ccccc32)c(C)c1,76,n,n,n,n,n
SMILES,DYRK1A inh,GSK3 alpha inh,CDK5 p35 inh,GSK3beta inhib,STK33 kinase inh,ADP-Glo artifact
COCCNc1cc(C)nc2c(-c3ccccc3OC)c(C)nn12,57.2,n,n,n,n,n
CN1/C(=N\O)c2cccc3cccc1c23,66.3,x,n,n,n,n
O=C1CC(c2ccc(S(=O)(=O)NCc3ccncc3)cc2)CN1 (stereo not drawn),n,n,n,n,n,x
CC(=O)N(/N=C1\Sc2ccccc2C1=O)c1cccc(C)c1,50,n,n,n,n,n
Cc1ccc(-c2cc(O)cc3sc(=O)oc23)cc1C,54,x,n,n,n,n
COc1ccc(-c2cnnc(N/N=C/c3ccc(O)cc3)n2)cc1,n,n,n,n,n,x
COc1cccc(CN2CC(C(=O)NCc3ncc(C)[nH]3)CCC2=O)c1 (stereo not drawn),n,n,n,n,n,x
O=C(CSCc1ccccc1)NNC(=S)Nc1cccc(Cl)c1Cl,n,n,n,n,n,x
O=C1CN(C(=O)C2CCC(=O)N(CCc3ccc(Cl)cc3)C2)CCN1 (stereo not drawn),54,n,n,n,n,n
Cc1ccc(S(=O)(=O)/N=C2\C=C(Nc3cccc(C(=O)O)c3)C(=O)c3ccccc32)cc1,51,n,n,n,n,n
